Results collected from several papers.
Read-out: microbial growth

For `O=C(CCCCCCCC[P+](c1ccccc1)(c1ccccc1)c1ccccc1)Nc1ccc(O)c(O)c1.[Br-]`, the MIC was > 32 µg/mL (Cryptococcus neoformans; broth dilution; ATCC208821; 24 h).
`O=C(Nc1ccc2c(c1)OC(F)(F)O2)Nc1ccc(Cl)c(C(F)(F)F)c1` has an MIC of 0.3 µM (Listeria monocytogenes).
The MIC of `CCCCCCC/C=C/C(=O)N1C(=O)/C(=C(\O)CCCC)C(=O)C1CC(C)C` (stereo not drawn) is reported as > 200 µg/mL (Proteus vulgaris; ATCC33420).
`CCCCCCCCCCCCCCSC[C@@H]1O[C@@H](O[C@@H]2[C@@H](O)[C@H](O[C@@H]3O[C@@H](CN)[C@H](O)[C@@H](O)[C@@H]3N)[C@@H](N)C[C@H]2N)[C@@H](O)[C@H](N)[C@H]1O` gave an MIC of 0.5 to 1 µg/mL (Listeria monocytogenes; ATCC19115).
`CC(C)Oc1c(NC(=O)c2ccc(NC(=O)[C@H](CC(N)=O)NC(=O)c3ccc(NC(=O)c4ccc(C#N)cc4)cc3)cc2)ccc(C(=O)Nc2ccc(C(=O)O)cc2)c1O` has an MIC of 0.25 µg/mL (Proteus vulgaris; DSM2140).
For `C/C(O)=C1\C(=O)C(CC(C)C)N(C(=O)CCCCCc2ccccc2)C1=O` (stereo not drawn), the MIC was > 200 µg/mL (Proteus vulgaris; ATCC33420).
The MIC of `CCCCCCCCCCCCS(=O)(=O)C[C@@H]1O[C@@H](O[C@@H]2[C@@H](O)[C@H](O[C@@H]3O[C@@H](CN)[C@H](O)[C@@H](O)[C@@H]3N)[C@@H](N)C[C@H]2N)[C@@H](O)[C@H](N)[C@H]1O` is reported as 4 to 8 µg/mL (Listeria monocytogenes; ATCC19115).
For `CCCCCCC/C=C/C(=O)N1C(=O)/C(=C(\O)c2ccc(OCOCCOC)cc2)C(=O)C1CC(C)C` (stereo not drawn), the MIC was > 200 µg/mL (Proteus vulgaris; ATCC33420).
`CO[C@@H](C(N)=O)[C@H](NC(=O)c1ccc(NC(=O)c2ccc(C#N)cc2)cc1)C(=O)Nc1ccc(C(=O)Nc2ccc(C(=O)Nc3ccc(C(=O)O)cc3)c(O)c2OC(C)C)cc1` has an MIC of 0.125 µg/mL (Proteus vulgaris; DSM2140).
With `CCCCC(=O)N1C(=O)/C(=C(/C)O)C(=O)C1CC(C)C` (stereo not drawn) the MIC was > 200 µg/mL (Proteus vulgaris; ATCC33420).
With `CC(C)Oc1c(NC(=O)c2ccc(NC(=O)c3ccc(NC(=O)[C@H](CC(N)=O)NC(=O)c4ccc(NC(=O)c5ccc(C#N)s5)cc4)cc3)c(OC(C)C)c2O)ccc(C(=O)O)c1O` the MIC was 1 µg/mL (Proteus vulgaris; DSM2140).
With `CCCCCCC/C=C/C(=O)N1C(=O)/C(=C(/C)O)C(=O)C1Cc1ccc(OC(C)(C)C)cc1` (stereo not drawn) the MIC was > 200 µg/mL (Proteus vulgaris; ATCC33420).
The MIC of `C/C(=C\c1ccc(O)cc1)C(=O)Nc1ccc(C(=O)N[C@@H](CC(N)=O)C(=O)Nc2ccc(C(=O)Nc3ccc(C(=O)Nc4ccc(C(=O)O)cc4)c(O)c3OC(C)C)cc2)cc1` is reported as 0.125 µg/mL (Proteus vulgaris; DSM2140).
`CCCCCCCCCCCN1CCN(CC(O)(Cn2cncn2)c2ccc(F)cc2F)CC1` (stereo not drawn) has an MIC of 3.9 µg/mL (Nakaseomyces glabratus; broth dilution; ATCC2001; 48 h).
`O=C(CCc1ccc(O)c(O)c1)NCCCCCCCC[P+](c1ccccc1)(c1ccccc1)c1ccccc1.[Br-]` has an MIC of > 32 µg/mL (Cryptococcus neoformans; broth dilution; ATCC208821; 24 h).
With `CCCCCCC/C=C/C(=O)N1CC(=O)/C(=C(\C)O)C1=O` the MIC was > 200 µg/mL (Proteus vulgaris; ATCC33420).
`CC(C)Oc1c(NC(=O)c2ccc(NC(=O)[C@H](CC(N)=O)NC(=O)c3ccc(NC(=O)c4ccc(C#N)cn4)cc3)cc2)ccc(C(=O)Nc2ccc(C(=O)O)cc2)c1O` has an MIC of 0.06 µg/mL (Proteus vulgaris; DSM2140).
`CCCCCCCCN1CCN(CC(O)(Cn2cncn2)c2ccc(F)cc2F)CC1` (stereo not drawn) has an MIC of 15.6 µg/mL (Nakaseomyces glabratus; broth dilution; ATCC2001; 48 h).
